≈ marks a conversion by molar mass, not a printed value.
Columns and labels:
[1] = test system: DU-145; test: Cytotoxicity against […] human DU145 cells after 48 hrs by SRB assay; assay type: functional; details: DU-145, 48 h
In short: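 SRB assay in DU-145 cells grown in RPMI 1640 with 10% FBS and 2 mM L-glutamine. Cells were plated and held 24 h before addition of four 10-fold concentrations. After 48 h, cells were TCA-fixed, stained with 0.4% SRB and read at 540 nm. GI50, TGI and LC50 were derived against time-zero and control wells; each value is the mean of three experiments.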

[2] = test system: Aspergillus clavatus; test: Antifungal activity against 10^5 CFU/mL Aspergillus clavatus MTCC 1323 after 48 hrs by agar streak dilution method; assay type: functional; details: MTCC 1323, 48 h
In short: (§1)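 Agar streak dilution for fungi. Stock 100 µg/mL in DMSO; graded amounts were mixed into molten Sabouraud dextrose agar and poured at 4–5 mm depth. Serial dilutions ran over […]. About 10⁵ CFU/mL inoculum was applied, with incubation at 37 ± 1 °C for 48 h. MIC was read from the dilution series.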

[3] = test system: Klebsiella pneumoniae; test: Antibacterial activity against 10^5 CFU/mL Klebsiella pneumoniae MTCC 109 after 24 hrs by disc diffusion technique; assay type: functional
In short: (§2)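 Disc diffusion on Mueller–Hinton agar poured 5 mm deep. The surface was swabbed with a 10⁵ CFU/mL […] suspension. Filter-paper discs 6.25 mm in diameter were soaked in compound in DMSO and placed on the agar. Plates were incubated 24 h at 37 ± 1 °C, and the inhibition zone was measured in mm. A DMSO disc served as blank.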

[4] = test system: Staphylococcus aureus; test: Antibacterial activity against 10^5 CFU/mL Staphylococcus aureus MTCC 96 after 24 hrs by agar streak dilution method; assay type: functional; details: MTCC 96, 24 h
In short: (§3)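 Agar streak dilution. Stock 100 µg/mL in DMSO; graded amounts were mixed into molten nutrient agar and poured at 4–5 mm depth. Plates carried serial dilutions over […]. About 10⁵ CFU/mL of each bacterium was applied, and plates were incubated at 37 ± 1 °C for 24 h. MIC was read from the dilution series.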

[5] = test system: Escherichia coli; test: Antibacterial activity against 10^5 CFU/mL Escherichia coli MTCC 739 after 24 hrs by disc diffusion technique; assay type: functional; in short: as §2
[6] = test system: Salmonella typhi; test: Antibacterial activity against 10^5 CFU/mL Salmonella typhi MTCC 733 after 24 hrs by disc diffusion technique; assay type: functional, Salmonella enterica subsp. enterica serovar Typhi
In short: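 Disc diffusion. Mueller-Hinton agar autoclaved 120 °C 30 min, poured 5 mm deep. Surface swabbed with 10⁵ CFU/mL suspension […]. 6.25 mm filter-paper discs soaked in compound in DMSO; DMSO-only disc as blank. Incubated 37 ± 1 °C, 24 h for bacteria or 48 h for fungi. Ciprofloxacin and ketoconazole discs as reference drugs. Inhibition zone measured in mm.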

[7] = test system: Aspergillus fumigatus; test: Antifungal activity against 10^5 CFU/mL Aspergillus fumigatus MTCC 343 after 48 hrs by disc diffusion technique; assay type: functional
[8] = test system: Bacillus cereus; test: Antibacterial activity against 10^5 CFU/mL Bacillus cereus MTCC 619 after 24 hrs by disc diffusion technique; assay type: functional; in short: as §2
[9] = test system: Bacillus cereus; test: Antibacterial activity against 10^5 CFU/mL Bacillus cereus MTCC 619 after 24 hrs by agar streak dilution method; assay type: functional; details: MTCC 619, 24 h; in short: as §3
[10] = test system: Aspergillus niger; test: Antifungal activity against 10^5 CFU/mL Aspergillus niger MTCC 282 after 48 hrs by disc diffusion technique; assay type: functional
[11] = test system: Salmonella typhi; test: Antibacterial activity against 10^5 CFU/mL Salmonella typhi MTCC 733 after 24 hrs by agar streak dilution method; assay type: functional, Salmonella enterica subsp. enterica serovar Typhi; details: Salmonella enterica, MTCC 733, 24 h
[12] = test system: Pseudomonas aeruginosa; test: Antibacterial activity against 10^5 CFU/mL Pseudomonas aeruginosa MTCC 741 after 24 hrs by disc diffusion technique; assay type: functional; in short: as §2
[13] = test system: Aspergillus fumigatus; test: Antifungal activity against 10^5 CFU/mL Aspergillus fumigatus MTCC 343 after 48 hrs by agar streak dilution method; assay type: functional; details: MTCC 343, 48 h; in short: as §1
[14] = test system: Proteus vulgaris; test: Antibacterial activity against 10^5 CFU/mL Proteus vulgaris MTCC 1771 after 24 hrs by disc diffusion technique; assay type: functional; in short: as §2
[15] = test system: Klebsiella pneumoniae; test: Antibacterial activity against 10^5 CFU/mL Klebsiella pneumoniae MTCC 109 after 24 hrs by agar streak dilution method; assay type: functional; details: MTCC 109, 24 h; in short: as §3
[16] = test system: Aspergillus niger; test: Antifungal activity against 10^5 CFU/mL Aspergillus niger MTCC 282 after 48 hrs by agar streak dilution method; assay type: functional; details: MTCC 282, 48 h; in short: as §1
[17] = test system: Candida albicans; test: Antifungal activity against 10^5 CFU/mL Candida albicans MTCC 183 after 48 hrs by agar streak dilution method; assay type: functional; details: MTCC 183, 48 h; in short: as §1
[18] = test system: Shigella flexneri; test: Antibacterial activity against 10^5 CFU/mL Shigella flexneri MTCC 1457 after 24 hrs by agar streak dilution method; assay type: functional; details: MTCC 1457, 24 h; in short: as §3
[19] = test system: Shigella flexneri; test: Antibacterial activity against 10^5 CFU/mL Shigella flexneri MTCC 1457 after 24 hrs by disc diffusion technique; assay type: functional; in short: as §2
[20] = test system: Escherichia coli; test: Antibacterial activity against 10^5 CFU/mL Escherichia coli MTCC 739 after 24 hrs by agar streak dilution method; assay type: functional; details: MTCC 739, 24 h; in short: as §3
[21] = test system: Proteus vulgaris; test: Antibacterial activity against 10^5 CFU/mL Proteus vulgaris MTCC 1771 after 24 hrs by agar streak dilution method; assay type: functional; details: MTCC 1771, 24 h; in short: as §3
[22] = test system: Staphylococcus aureus; test: Antibacterial activity against 10^5 CFU/mL Staphylococcus aureus MTCC 96 after 24 hrs by disc diffusion technique; assay type: functional; in short: as §2
[23] = test system: Pseudomonas aeruginosa; test: Antibacterial activity against 10^5 CFU/mL Pseudomonas aeruginosa MTCC 741 after 24 hrs by agar streak dilution method; assay type: functional; details: MTCC 741, 24 h; in short: as §3
[24] = test system: Candida albicans; test: Antifungal activity against 10^5 CFU/mL Candida albicans MTCC 183 after 48 hrs by disc diffusion technique; assay type: functional
[25] = test system: Aspergillus clavatus; test: Antifungal activity against 10^5 CFU/mL Aspergillus clavatus MTCC 1323 after 48 hrs by disc diffusion technique; assay type: functional

| Compound | GI50 [1] [µM] | LC50 (concentration giving 50% net cell kill relative to time zero) [1] [µM] | TGI [1] [µM] | MIC [2] [µg/mL] | inhibition zone (IZ) [3] [mm] | MIC [4] [µg/mL] | inhibition zone (IZ) [5] [mm] | inhibition zone (IZ) [6] [mm] | inhibition zone (IZ) [7] [mm] | inhibition zone (IZ) [8] [mm] | MIC [9] [µg/mL] | inhibition zone (IZ) [10] [mm] | MIC [11] [µg/mL] | inhibition zone (IZ) [12] [mm] | MIC [13] [µg/mL] | inhibition zone (IZ) [14] [mm] | MIC [15] [µg/mL] | MIC [16] [µg/mL] | MIC [17] [µg/mL] | MIC [18] [µg/mL] | further results |
| --- | --- | --- | --- | --- | --- | --- | --- | --- | --- | --- | --- | --- | --- | --- | --- | --- | --- | --- | --- | --- | --- |
| N#Cc1ccc(Nc2nc(Oc3ccnc4ccccc34)nc(N3CCN(c4ccccc4)CC3)n2)cc1C(F)(F)F | > 100 | > 100 | > 100 | 100 (≈ 176 µM) | <10 | 100 (≈ 176 µM) | <10 | 13 | <10 | <10 | 100 (≈ 176 µM) | <10 | 100 (≈ 176 µM) | <10 | 100 (≈ 176 µM) | 14 | 100 (≈ 176 µM) | 100 (≈ 176 µM) | 100 (≈ 176 µM) | 100 (≈ 176 µM) | inhibition zone (IZ) [19]: <10 mm; MIC [20]: 100 µg/mL (≈ 176 µM); MIC [21]: 100 µg/mL (≈ 176 µM); inhibition zone (IZ) [22]: 14 mm; MIC [23]: 100 µg/mL (≈ 176 µM); inhibition zone (IZ) [24]: <10 mm; inhibition zone (IZ) [25]: <10 mm |
| COc1ccc(N2CCN(c3nc(Nc4ccc(C#N)c(C(F)(F)F)c4)nc(Oc4ccnc5ccccc45)n3)CC2)cc1 | > 100 | > 100 | > 100 | 12.5 (≈ 20.9 µM) | 23 | 25 (≈ 41.8 µM) | 25 | 24 | 27 | 28 | 6.25 (≈ 10.4 µM) | 25 | 25 (≈ 41.8 µM) | 26 | 25 (≈ 41.8 µM) | 24 | 25 (≈ 41.8 µM) | 25 (≈ 41.8 µM) | 50 (≈ 83.5 µM) | 12.5 (≈ 20.9 µM) | inhibition zone (IZ) [19]: 23 mm; MIC [20]: 12.5 µg/mL (≈ 20.9 µM); MIC [21]: 12.5 µg/mL (≈ 20.9 µM); inhibition zone (IZ) [22]: 24 mm; MIC [23]: 6.25 µg/mL (≈ 10.4 µM); inhibition zone (IZ) [24]: 24 mm; inhibition zone (IZ) [25]: 28 mm |
| N#Cc1ccc(Nc2nc(Oc3ccnc4ccccc34)nc(N3CCCCC3)n2)cc1C(F)(F)F | 94.9 | > 100 | > 100 | 100 (≈ 203 µM) | 15 | 100 (≈ 203 µM) | <10 | 12 | <10 | 14 | 100 (≈ 203 µM) | 12 | 100 (≈ 203 µM) | <10 | 100 (≈ 203 µM) | 14 | 100 (≈ 203 µM) | 100 (≈ 203 µM) | 100 (≈ 203 µM) | 100 (≈ 203 µM) | inhibition zone (IZ) [19]: <10 mm; MIC [20]: 100 µg/mL (≈ 203 µM); MIC [21]: 100 µg/mL (≈ 203 µM); inhibition zone (IZ) [22]: 11 mm; MIC [23]: 100 µg/mL (≈ 203 µM); inhibition zone (IZ) [24]: 12 mm; inhibition zone (IZ) [25]: 14 mm |
| N#Cc1ccc(Nc2nc(Oc3ccnc4ccccc34)nc(N3CCN(c4cccc(Cl)c4Cl)CC3)n2)cc1C(F)(F)F | > 100 | > 100 | > 100 | 50 (≈ 78.4 µM) | 24 | 6.25 (≈ 9.8 µM) | 23 | 25 | 25 | 28 | 6.25 (≈ 9.8 µM) | 24 | 12.5 (≈ 19.6 µM) | 23 | 25 (≈ 39.2 µM) | 25 | 12.5 (≈ 19.6 µM) | 25 (≈ 39.2 µM) | 50 (≈ 78.4 µM) | 12.5 (≈ 19.6 µM) | inhibition zone (IZ) [19]: 24 mm; MIC [20]: 50 µg/mL (≈ 78.4 µM); MIC [21]: 12.5 µg/mL (≈ 19.6 µM); inhibition zone (IZ) [22]: 28 mm; MIC [23]: 25 µg/mL (≈ 39.2 µM); inhibition zone (IZ) [24]: 23 mm; inhibition zone (IZ) [25]: 21 mm |

Reference: ChEMBL document CHEMBL1828552, “Synthesis and studies of novel 2-(4-cyano-3-trifluoromethylphenyl amino)-4-(quinoline-4-yloxy)-6-(piperazinyl/piperidinyl)-s-triazines as potential antimicrobial, antimycobacterial and anticancer agents” (2011)
